The target in assay [1] is T1, 5-hydroxytryptamine receptor 1A (Homo sapiens) (UniProt P08908).
T1 sequence (whole entry): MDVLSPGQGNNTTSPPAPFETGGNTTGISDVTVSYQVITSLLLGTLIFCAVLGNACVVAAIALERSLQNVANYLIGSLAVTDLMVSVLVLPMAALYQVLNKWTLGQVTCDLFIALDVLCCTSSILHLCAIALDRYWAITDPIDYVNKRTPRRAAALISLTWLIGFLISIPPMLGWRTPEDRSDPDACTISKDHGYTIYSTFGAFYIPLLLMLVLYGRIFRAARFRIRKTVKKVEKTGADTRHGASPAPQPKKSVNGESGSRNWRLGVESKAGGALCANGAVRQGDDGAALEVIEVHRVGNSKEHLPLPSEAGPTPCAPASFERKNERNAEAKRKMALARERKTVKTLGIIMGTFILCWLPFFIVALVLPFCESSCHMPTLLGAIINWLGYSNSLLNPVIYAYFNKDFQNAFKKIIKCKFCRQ
Kind of assay: Agonist activity at human 5-HT1A receptor expressed in CHO cells after 90 mins by beta-arrestin-2 recruitment assay relative to 5-HT. The assay is classed as cell-based. Summed up: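 PathHunter enzyme-complementation β-arrestin-2 recruitment in CHO-K1 cells carrying HTR1A, 10^4 cells/well, plated 24–48 h at 37 °C before use. Compounds from methanol stocks, final 0.1–100 μM, applied for 90 min at 37 °C. Detection reagents then added for 60 min at room temperature, luminescence read. Pooled from 3–4 independent experiments in duplicate, with 5-HT on every plate as reference.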
For orientation: Recruitment of arrestin is a read-out of receptor activation apart from second messengers.

In assay [2] the target is T2, 5-hydroxytryptamine receptor 1A (Homo sapiens, UniProt P08908).
T2 sequence (P08908 whole entry): T1 sequence (whole entry)
Briefly: Agonist activity at human 5-HT1A receptor expressed in human HeLa cell membranes assessed as stimulation of [35S]GTPgammaS binding after 20 mins by liquid scintillation counting analysis. The assay is classed as functional. (In general: GTPγS resists hydrolysis and so accumulates on activated G proteins.)

Assay [3] has as its target T2, 5-hydroxytryptamine receptor 1A. Kind of assay: Agonist activity at human 5-HT1A receptor expressed in CHO cells assessed as inhibition of forskolin-stimulated cAMP accumulation after 15 mins by ELISA. It counts as functional, cell-based. Summed up: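 CHO-1A cells (10^4/well) grown 24 h, then 24 h in serum-free DMEM/F-12. Compounds co-incubated with 1 μM forskolin for 15 min at 37 °C in serum-free medium with 5 μM pargyline and 2.5 mM theophylline. Lysis in 1% Triton X-100/0.1 M HCl, cAMP measured by acetylated ELISA. Sigmoidal or Gaussian bell-shaped fits.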
In general terms: Changes in cAMP serve as a functional read-out for many G protein-coupled receptors.

Assay [4] deals with T1, 5-hydroxytryptamine receptor 1A (Homo sapiens). Briefly: Agonist activity at human 5-HT1A receptor expressed in CHO cells assessed as inhibition of forskolin-stimulated cAMP accumulation after 15 mins by ELISA relative to 5-HT. The assay is classed as functional, cell-based. Summed up:
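CHO-1A cells (10^4/well) grown 24 h, then 24 h in serum-free DMEM/F-12. Compounds co-incubated with 1 μM forskolin for 15 min at 37 °C in serum-free medium with 5 μM pargyline and 2.5 mM theophylline. Lysis in 1% Triton X-100/0.1 M HCl, cAMP measured by acetylated ELISA. Forskolin alone set as 0%, 5-HT maximum as 100%. Sigmoidal or Gaussian bell-shaped fits.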

The target is the same in assay [5]. Briefly: Agonist activity at human 5-HT1A receptor expressed in CHO cells assessed as ERK1/2 phosphorylation at 1 uM after 5 mins by Western blot analysis relative to control. It counts as cell-based. Summed up: (§1)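 CHO-1A cells (2 × 10^5/well) grown 24 h, then 24 h serum-free. Agonists given at 1 μM in medium with 5 μM pargyline and 2.5 mM theophylline for 5 min at 37 °C. Lysates in SDS buffer with protease/phosphatase inhibitors. Phospho-ERK1/2 Western blot densitometry normalized to calnexin, untreated baseline subtracted, 5-HT set as 100%. Three experiments in triplicate, one-way ANOVA with Dunnett's test against untreated.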

Assay [6] has the same target. Briefly: Ratio for agonist activity at human 5-HT1A receptor expressed in CHO cells by forskolin-stimulated cAMP accumulation assay to agonist activity at human 5-HT1A receptor expressed in CHO cells by beta-arrestin-2 recruitment assay. It counts as functional, cell-based.
Assay [7] addresses T2, 5-hydroxytryptamine receptor 1A. Briefly: Agonist activity at human 5-HT1A receptor expressed in CHO cells after 90 mins by beta-arrestin-2 recruitment assay. The assay is classed as cell-based. Summed up:
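PathHunter enzyme-complementation β-arrestin-2 recruitment in CHO-K1 cells carrying HTR1A, 10^4 cells/well, plated 24–48 h at 37 °C before use. Compounds from methanol stocks, final 0.1–100 μM, applied for 90 min at 37 °C. Detection reagents then added for 60 min at room temperature, luminescence read.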

Assay [8] concerns the target T1, 5-hydroxytryptamine receptor 1A (Homo sapiens). Briefly: Agonist activity at human 5-HT1A receptor expressed in CHO cells assessed as ERK1/2 phosphorylation at 1 uM after 5 mins by Western blot analysis relative to 5-HT. The assay is classed as cell-based. Summed up:
as §1

The structures appear in SMILES notation. Calls of active or inactive are those of the source. The rule behind the calls is not given here.

The Emax is the greatest response seen or fitted, relative to the assay's reference. The compound `CCCN(CCC)C1CCc2cccc(O)c2C1` (racemic) came in with an Emax in assay [1] of 44.5%.

The term Ki denotes a measure of affinity in units of concentration, obtained from inhibition or displacement. One may read the EC50 as the concentration that produces a half-maximal response. For the compound `COc1cccc2c(CCCN3CCN(c4ccccn4)CC3)cccc12`, the inhibitory constant (Ki) in assay [2] is 0.38 nM. Further, the concentration for a half-maximal effect (EC50) in assay [3] was 1.26 nM. In addition, the Emax in assay [4] came to 53.6%; in assay [1] it was 10.7%. Also, in assay [5], the result was inactive.

Turning to `COc1cccc2c1CCC/C2=C\CCN1CCN(c2ccccn2)CC1`, the Ratio in assay [6] was under 10. Moreover, the inhibitory constant (Ki) in assay [2] was 0.31 nM. The results for the concentration for a half-maximal effect (EC50) in assay [3] and in assay [7] were 2.95 nM and 3390 nM, respectively. For the same compound, the maximal effect (Emax) in assay [4] came to 66.9%; in assay [1] it was 22.8%.

On to `COc1cccc2c1CCCC2CCCN1CCN(c2ccccn2)CC1` (stereo unspecified), for which the Ki in assay [2] is 0.48 nM. Also, the EC50 in assay [3] was 0.776 nM.

In the case of `COc1ccc2c(c1)CC(CCN1CCN(c3ccccn3)CC1)CC2` (stereo unspecified), the Ratio in assay [6] was under 10. Further, the inhibitory constant (Ki) in assay [2] came to 0.16 nM. Also, the concentration for a half-maximal effect (EC50) was 20.9 nM in assay [3] and 3.55 nM in assay [7]. Besides, the Emax in assay [4] was determined as 73.5%; in assay [1], 35.9%.

Turning to `COc1cccc(CCCCN2CCN(c3ccccn3)CC2)c1`, the Ki in assay [2] turned out to be 23 nM. Also, the Emax in assay [4] is 53.4%; in assay [1], 5.9%.

With `NCCc1c[nH]c2ccc(O)cc12`, in assay [5], the fold change (FC) was 6.4.

For the compound `COc1cccc([C@H]2CC[C@H](N3CCN(c4ccccn4)CC3)CC2)c1`, the Ratio in assay [6] is under 10. For the same compound, in assay [2], the Ki came to 0.028 nM. The EC50 in assay [3] is 0.794 nM; in assay [7] it was 0.324 nM. Moreover, the Emax in assay [4] was determined as 69.5%; in assay [1], 27.9%. Besides, in assay [8], the Activity worked out at 30.4%.

The values above are taken from ChEMBL document CHEMBL3593225 (Bioorg Med Chem, 2015).
